Experiments:
Rattus norvegicus [1] = experiment: Antidepressant activity was measured by the potentiation of head twitching induced by 5-hydroxy-tryptophan in pargyline-pretreated rats after ip administration; type: functional
How it was run: (§1)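 Male Wistar rats (150–200 g), six per group (ten per dose in dose-range runs), received pargyline HCl 75 mg/kg sc 4 h before testing. Compound in distilled water plus Tween 80 was given ip 30 min before, then L-5-HTP 1.0 mg/kg ip. From 5 min after 5-HTP, rats were observed 15 min for head twitching with coarse tremors. Results are percent potentiation normalized to vehicle; ED50 with 95% limits by linear regression.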

Mus musculus [2] = experiment: Antidepressant activity was measured by the inhibition of tetrabenazine (TBZ) ptosis in mice after i.p. administration.; type: functional; conditions: ip
How it was run: (§2)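 Male Charles River CD-1 mice (20–30 g), groups of five, dosed ip with compound in distilled water plus a few drops of Tween 80. Tetrabenazine methanesulfonate was given at 40 mg/kg ip 30 min later. After another 30 min, ptosis was scored 0–2 (eyes open, half-open, closed). ED50 and 95% confidence intervals came from linear regression of the scores.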

Mus musculus [3] = experiment: Antidepressant activity was measured by the inhibition of tetrabenazine ptosis in mice after po administration.; type: functional
How it was run: as §2, with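 “dosed orally” for “dosed ip”, “ip 60” for “ip 30”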

Mus musculus [4] = experiment: Antidepressant activity was measured by the inhibition of tetrabenazine (TBZ) ptosis in mice after po administration; type: functional
How it was run: as §2, with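 “dosed orally” for “dosed ip”, “ip 60” for “ip 30”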

Mus musculus [5] = experiment: Antidepressant activity was measured by the inhibition of tetrabenazine (TBZ) ptosis in mice after ip administration; type: functional; how it was run: as §2
Rattus norvegicus [6] = experiment: Antidepressant activity was measured by the potentiation of head twitching induced by 5-hydroxy-tryptophan in pargyline-pretreated rats after ip administration;d=Seizures before 5-HTP dosing; type: functional, organism-based; how it was run: as §1
Rattus norvegicus [7] = experiment: Antidepressant activity was measured by the potentiation of head twitching induced by 5-hydroxy-tryptophan in pargyline-pretreated rats after po administration.
Rattus norvegicus [8] = experiment: Antidepressant activity was measured by the potentiation of head twitching induced by 5-hydroxy-tryptophan in pargyline-pretreated rats after ip administration; d= Seizures before 5-HTP dosing; type: functional, organism-based; how it was run: as §1
Mus musculus [9] = experiment: Antidepressant activity was measured by the inhibition of tetrabenazine (TBZ) ptosis in mice after po administration […]; type: functional

Compound	ED50 (Rattus norvegicus [1]) [mg/kg]	ED50 (Mus musculus [2]) [mg/kg]	ED50 (Mus musculus [3]) [mg/kg]	also measured
Br.CN1CCC2(CC1)SC(c1ccc(Cl)cc1Cl)c1ccccc12 (stereo not given)	0.91	1.6	3.8	–
Cc1cccc(C2SC3(CCNCC3)c3ccccc32)c1 (stereo not given)	0.71	1.9	2.9	–
CNCCCN1c2ccccc2CCc2ccccc21 [DESIPRAMINE]	> 10	–	–	ED50 (Mus musculus [4]): 1.6 mg/kg; ED50 (Mus musculus [5]): 0.8 mg/kg
Clc1cccc(C2SC3(CCNCC3)c3ccccc32)c1 (stereo not given)	–	0.52	1.8	ED50 (Rattus norvegicus [6]): Seizures before dosing
Clc1ccc(C2SC3(CCNCC3)c3ccccc32)cc1Cl (stereo not given)	0.4	–	0.82	–
Clc1ccc(C2SC3(CCNCC3)c3ccccc32)cc1 (stereo not given)	0.03	2.1	1.6	ED50 (Rattus norvegicus [7]): 0.78 mg/kg
CN1CCC2(CC1)SC(c1cccc(F)c1)c1ccccc12 (stereo not given)	> 10	0.83	3.3	–
Br.CN1CCC2(CC1)SC(c1cccc(Cl)c1)c1ccccc12 (stereo not given)	–	0.9	1.3	ED50 (Rattus norvegicus [8]): Seizures before dosing
CN1CCC2(CC1)SC(c1ccccc1Cl)c1ccccc12 (stereo not given)	10.1	0.6	3.6	–
Fc1cccc(C2SC3(CCNCC3)c3ccccc32)c1 (stereo not given)	0.16	–	3.1	–
CN1CCC2(CC1)SC(c1ccc(Cl)cc1)c1ccccc12 (stereo not given)	0.4	1.3	1.4	–
Br.CN1CCC2(CC1)SC(c1ccccc1F)c1ccccc12 (stereo not given)	> 10	3	2.1	–
CN1CCC2(CC1)SC(c1ccccc1)c1ccccc12 (stereo not given)	3.4	–	–	ED50 (Mus musculus [4]): 4.6 mg/kg; ED50 (Mus musculus [5]): 2.5 mg/kg
CN1CCC2(CC1)SC(c1ccccc1)c1ccc(F)cc12 (stereo not given)	> 10	1.8	2.8	–
CN1CCC2(CC1)SC(c1ccc(F)cc1)c1ccccc12 (stereo not given)	1.5	1.4	3.1	–
Cc1ccccc1C1SC2(CCNCC2)c2ccccc21 (stereo not given)	2.8	–	1.4	–

Compound	ED50 (Rattus norvegicus [1]) [mg/kg]	ED50 (Mus musculus [2]) [mg/kg]	ED50 (Mus musculus [3]) [mg/kg]	also measured
CN1CCC2(CC1)SC(c1cccc(C(F)(F)F)c1)c1ccccc12 (stereo not given)	0.52	0.73	1.6	–
FC(F)(F)c1cccc(C2SC3(CCNCC3)c3ccccc32)c1 (stereo not given)	–	1.2	1.7	–
Fc1ccccc1C1SC2(CCNCC2)c2ccccc21 (stereo not given)	3.9	0.78	6.6	–
Cc1ccc(C2SC3(CCNCC3)c3ccccc32)cc1 (stereo not given)	0.16	0.69	3.6	–
Br.Cc1cccc(C2SC3(CCN(C)CC3)c3ccccc32)c1 (stereo not given)	> 2	~20	–	–
CN(C)CCC=C1c2ccccc2CCc2ccccc21 [AMITRIPTYLINE]	7.1	1.5	7.8	–
Clc1ccccc1C1SC2(CCNCC2)c2ccccc21 (stereo not given)	4.4	–	2.2	–
CN1CCC2(CC1)SC(c1ccc(Cl)c(Cl)c1)c1ccccc12 (stereo not given)	0.58	3.5	6.1	–
Cc1ccc(C2SC3(CCN(C)CC3)c3ccccc32)cc1 (stereo not given)	1	~3	–	–
Cc1ccccc1C1SC2(CCN(C)CC2)c2ccccc21 (stereo not given)	> 10	0.77	1.3	–
CN(C)CCCN1c2ccccc2CCc2ccc(Cl)cc21 [CLOMIPRAMINE]	3.1	–	–	ED50 (Mus musculus [4]): 3.5 mg/kg; ED50 (Mus musculus [5]): 0.73 mg/kg
Clc1ccc(C2SC3(CCNCC3)c3ccccc32)c(Cl)c1 (stereo not given)	2.2	2.4	3.8	–
Fc1ccc(C2SC3(CCNCC3)c3ccccc32)cc1 (stereo not given)	0.32	0.67	2.1	–
c1ccc(C2SC3(CCNCC3)c3ccccc32)cc1 (stereo not given)	3	1.1	–	ED50 (Mus musculus [9]): 1.1 mg/kg
CNCCC(Oc1ccc(C(F)(F)F)cc1)c1ccccc1 (stereo not given) [FLUOXETINE]	0.6	–	–	–

— ChEMBL document CHEMBL1121718, “Novel tetracyclic spiropiperidines. 1. 3-Aryl-1,3-dihydrospiro[benzo[c]thiophene-1,4'-piperidines] as potential antidepressants” (1981)
